Data reported in ChEMBL document CHEMBL4680087, “Chemical Inhibition of Human Thymidylate Kinase and Structural Insights into the Phosphate Binding Loop and Ligand-Induced Degradation” (J Med Chem, 2016).
Calls of active or inactive are those of the source. The calls are words filed in the database; no cut-off is given here.

Columns and labels:
[1] = target: T1, Thymidylate kinase (Homo sapiens) (UniProt P23919); test: Inhibition of GST-tagged human TMPK expressed in Escherichia coli BL21 at 2 uM incubated for 10 mins by luciferase-coupled TMPK assay
T1 sequence (whole entry): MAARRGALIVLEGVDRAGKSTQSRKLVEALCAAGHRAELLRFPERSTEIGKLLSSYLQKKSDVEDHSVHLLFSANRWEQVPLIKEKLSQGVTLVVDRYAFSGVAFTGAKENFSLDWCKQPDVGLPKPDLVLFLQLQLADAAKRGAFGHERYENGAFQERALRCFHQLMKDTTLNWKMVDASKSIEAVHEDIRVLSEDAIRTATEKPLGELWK

[2] = Cytotoxicity in mouse 32D cells after 3 days by WST-1 assay; format: cell-based; conditions: 72 h, time 3 day
[3] = target: T1, Thymidylate kinase (Homo sapiens); test: Inhibition of GST-tagged human TMPK expressed in Escherichia coli BL21 incubated for 20 mins by NADH-coupled colorimetric assay
Procedure, shortened: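 Purified hTMPK at 25 °C in 100 mM Tris-HCl pH 7.5, 100 mM KCl, 10 mM MgCl2, 500 μM ATP, 250 μM TMP/CMP. Coupling mix: 500 μM phosphoenolpyruvate, 250 μM NADH, pyruvate kinase (4 units) and lactate dehydrogenase (5 units). NADH change read at 340 nm after 20 min.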

[4] = Cytotoxicity in IL-3-dependent mouse 32D cells expressing Bcr-Abl after 3 days by WST-1 assay; format: functional, cell-based; conditions: 72 h
Thymidylate kinase = target: T2, Thymidylate kinase (Homo sapiens, UniProt P23919); test: Inhibition of GST-tagged human TMPK expressed in Escherichia coli BL21 incubated for 10 mins by luciferase-coupled TMPK assay
T2 sequence (P23919 whole entry): T1 sequence (whole entry)
Procedure, shortened: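 Purified hTMPK (10 μL of 0.1 μg/μL) and compound (10 μL of 10 μM, diluted from 10 mM DMSO stock) added to 100 mM Tris-HCl pH 7.5, 100 mM KCl, 10 mM MgCl2, 5 μM ATP, 100 μM dTMP. Reaction run 10 min at 25 °C. Remaining ATP read by CellTiter-Glo luminescence. IC50 from triplicate independent experiments.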

[5] = Inhibition of tyrosine kinase activity in protein samples from human MDA-MB-231 cells using TK substrate incubated for 30 mins; format: cell-based; conditions: MDA-MB-231, 0.5 h
Procedure, shortened: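 Tyrosine kinase immunoprecipitated from MB-231 cell protein extracts and suspended in kinase solution with 10 mM 2-mercaptoethanol. Diluted enzyme mixed with compound (from 5 mM aqueous dilution) and ATP on substrate-coated wells, 37 °C, 30 min. Phosphotyrosine detected with anti-phosphotyrosine (PY20)-HRP and HRP substrate, stopped with H2SO4, absorbance read at 450 nm.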

[6] = target: T1, Thymidylate kinase (Homo sapiens); test: Binding affinity to GST-tagged human TMPK expressed in Escherichia coli BL21 assessed as formation of disulfide bonds with Cys residues incubated for 30 mins at 25 degC in presence of trypsin by LC-MS/MS analysis
Procedure, shortened: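 hTMPK incubated with compound (20 μL of 10 mM DMSO stock in 1 mL PBS pH 7.4), 25 °C, 30 min. DTNB served as positive control and DMSO as negative control. Excess compound removed by dialysis against water. Digested with trypsin (1:50 w/w), 37 °C, 12 h, without denaturation or DTT reduction. Peptides analysed by nanoLC-ESI-MS/MS.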

[7] = target: T1, Thymidylate kinase (Homo sapiens); test: Binding affinity to ATP binding site of GST-tagged human TMPK expressed in Escherichia coli […] assessed as mass shift of labeled peptides in presence of trypsin by LC-MS/MS analysis
Procedure, shortened: (§1)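 Purified hTMPK (from GST fusion in E. coli […], thrombin-cleaved) preincubated with biotin-arylazide photoprobe in PBS pH 7.4, 25 °C, 30 min, then irradiated with 254-nm UV light three times for 1 min each. Protein denatured in 6.5 M urea, reduced with DTT and alkylated with iodoacetamide. Digested with trypsin (1:50 w/w) or chymotrypsin (1:100 w/w), 37 °C, 16 h. Peptides analysed by nanoLC-ESI-MS/MS, with or without monomeric avidin enrichment.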

[8] = target: T1, Thymidylate kinase (Homo sapiens); test: Binding affinity to GST-tagged human TMPK expressed in Escherichia coli BL21 pre-incubated for 30 mins at 25 degC followed by absence of irradiation by HRP based Western blot analysis
Procedure, shortened: (§2)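 Photoprobe (6.8 μL of 3 mM DMSO stock) and purified hTMPK incubated in 1 mL PBS pH 7.4 with protease inhibitor cocktail, 25 °C, 30 min. Irradiation where applied: 254-nm UV, three 1-min exposures. Samples boiled in SDS sample buffer and run on 12% SDS-PAGE. Transferred to PVDF, probed with streptavidin-HRP, detected by chemiluminescence.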

[9] = target: T1, Thymidylate kinase (Homo sapiens); test: Binding affinity to GST-tagged human TMPK expressed in Escherichia coli BL21 pre-incubated for 30 mins at 25 degC followed by UV irradiation by HRP based Western blot analysis; procedure, shortened: as §2
[10] = target: T1, Thymidylate kinase (Homo sapiens); test: Binding affinity to ATP binding site of GST-tagged human TMPK expressed in […] assessed as mass shift of labeled peptides in presence of chymotrypsin by LC-MS/MS analysis; procedure, shortened: as §1
[11] = target: T1, Thymidylate kinase (Homo sapiens); test: Inhibition of GST-tagged human TMPK expressed in Escherichia coli BL21 incubated for 10 mins in presence of [gamma-32P]ATP by 32P-phosphate transfer assay
Procedure, shortened: (§3)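 hTMPK (0.2 μg) or Candida Cdc8 (0.02 μg; GST fusion from E. coli BL21, purified similarly). Compound preincubated 10 min, then enzyme added to 0.05 μM [γ-32P]ATP, 50 μM ATP and 50 μM dTMP in 100 mM Tris-HCl, 100 mM KCl, 10 mM MgCl2. Stopped by heating. Products separated by PEI-cellulose TLC (2 M acetic acid/0.5 M LiCl), and 32P-dTDP spots counted by scintillation.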

Candida = test: Inhibition of Candida Cdc8 incubated for 10 mins in presence of [gamma-32P]ATP by 32P-phosphate transfer assay; procedure, shortened: as §3
[12] = target: T1, Thymidylate kinase (Homo sapiens); test: Binding affinity to GST-tagged human TMPK expressed in Escherichia coli BL21 assessed as binding constant for compound to protein 1:1 stoichiometry by ITC analysis
Procedure, shortened: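 ITC in PBS pH 7.4 with 50% glycerol at 298 K, stirring at 1000 rpm. Compound (1.228 mM) injected into hTMPK (0.0817 mM): a first 0.5 μL injection, then 2 μL injections at 4-min spacing. Fitted for stoichiometry, association constant, ΔH and ΔS.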

SMILES: O=c1c2ccccc2sn1-c1ccc(F)c(Cl)c1
- inhibition [1]: < 2%

SMILES: CC(C)(C)OC(=O)N1CCN(C(=O)Cn2sc3ccccc3c2=O)CC1
- Activity [2]: Non-Toxic
- inhibition [1]: 91.3%
- inhibition [3]: Active
- EC50 [4]: 650 nM
- IC50 (Thymidylate kinase): 350 nM
- IC50 [5]: > 100000 nM

SMILES: CCOC(=O)N1CCN(C(=O)COc2nsc3cc(C)cc(C)c23)CC1
- inhibition [1]: inactive

SMILES: O=c1c2ccccc2sn1-c1ccccc1
- Activity [6]: Active

SMILES: CCOC(=O)N1CCN(C(=O)CCCn2sc3ccccc3c2=O)CC1
- inhibition [1]: 7%

SMILES: Cc1cc(C)c2c(=O)n(CC(=O)N3CCN(C(=O)OC(C)(C)C)CC3)sc2n1
- inhibition [1]: 76.3%

SMILES: O=C(O)c1cc(SSc2ccc([N+](=O)[O-])c(C(=O)O)c2)ccc1[N+](=O)[O-]
- Activity [6]: Active

SMILES: CC(C)(C)OC(=O)N1CCN(C(=O)COc2nsc3ncccc23)CC1
- inhibition [1]: inactive

SMILES: CC(C)(C)OC(=O)N1CCN(C(=O)COc2nsc3ccccc23)CC1
- inhibition [1]: inactive

SMILES: CCOC(=O)N1CCN(C(=O)Cn2sc3ccccc3c2=O)CC1
- inhibition [1]: 70%

SMILES: [N-]=[N+]=Nc1ccc2c(=O)n(CC(=O)N3CCN(CCOCCOCCOC(=O)CCCC[C@@H]4SC[C@@H]5NC(=O)N[C@@H]54)CC3)sc2c1
- Activity [7]: 648 Da
- Activity [8]: inactive
- Activity [9]: Active
- inhibition [1]: 86.9%
- Activity [10]: 422 Da
- IC50 [5]: > 100000 nM

SMILES: CC(C)(C)OC(=O)N1CCN(C(=O)Cn2sc3ncccc3c2=O)CC1
- Activity [2]: Non-Toxic
- inhibition [1]: 91.3%
- inhibition [3]: Active
- EC50 [4]: 1400 nM
- IC50 (Thymidylate kinase): 470 nM
- IC50 [5]: > 100000 nM

SMILES: CCOC(=O)N1CCN(C(=O)Cn2sc3nc(C)cc(C)c3c2=O)CC1
- inhibition [11]: Active
- Activity [6]: inactive
- Activity [2]: Non-Toxic
- inhibition (Candida): inactive
- inhibition [1]: 70%
- inhibition [3]: Active
- EC50 [4]: 880 nM
- IC50 (Thymidylate kinase): 1650 nM
- IC50 [5]: > 100000 nM

SMILES: Cc1cc(C)c2c(=O)n(CC(=O)N3CCNCC3)sc2n1
- K [12]: 127000 M⁻¹
- inhibition [1]: 73.4%
